{
  "source": "ChEMBL document CHEMBL1124280",
  "about": "“Synthesis and biological evaluation of isomeric dinucleoside monophosphates and monomethylphosphonates of 9-beta-D-arabinofuranosyladenine and related analogues” (1988)",
  "assay_type_in_all_cases": "functional",
  "key": {"FM3A": {"test_system": "FM3A", "assay": "Inhibitory effect on proliferation of Murine mammary Carcinoma (FM3A)", "conditions": "Mus musculus, read-out: ID50 (the source's name)"}, "HeLa [1]": {"test_system": "HeLa", "assay": "Minimum cytotoxic concentration against vaccinia virus in aneuploid (Hela) human cells", "outline": "(§1)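 Uninfected confluent monolayers (rabbit kidney, HeLa, Vero or E6SM) were incubated with compound for the same time as the antiviral assay. The value is the lowest concentration (µg/mL) that causes a microscopically detectable change in normal cell morphology.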"}, "HeLa [2]": {"test_system": "HeLa", "assay": "Minimum inhibitory concentration against vaccinia virus in aneuploid (Hela) human cells"}, "Homo sapiens [3]": {"species": "Homo sapiens", "assay": "Minimum cytotoxic concentration in diploid (E6SM) human cell culture", "outline": "as §1"}, "Homo sapiens [4]": {"species": "Homo sapiens", "assay": "Minimum inhibitory concentration against vaccinia virus in diploid (E6SM) human cell culture"}, "Homo sapiens [5]": {"species": "Homo sapiens", "assay": "Inhibitory effect on proliferation of Human B-Lymphoblast (Raji)", "conditions": "read-out: ID50 (the source's name)"}, "L1210": {"test_system": "L1210", "assay": "Inhibitory effect on Proliferation of Murine Leukemia (L1210)", "conditions": "Mus musculus, read-out: ID50 (the source's name)"}, "Oryctolagus cuniculus [6]": {"species": "Oryctolagus cuniculus", "assay": "Minimum cytotoxic concentration against herpes simplex virus in primary rabbit kidney cell cultures", "outline": "as §1"}, "Oryctolagus cuniculus [7]": {"species": "Oryctolagus cuniculus", "assay": "Antiviral activity in primary rabbit kidney cell cultures against Herpes Simplex virus type 1 (Fstrain)"}, "Oryctolagus cuniculus [8]": {"species": "Oryctolagus cuniculus", "assay": "Antiviral activity in primary rabbit kidney cell cultures against Herpes Simplex virus type 1 (KOS strain)"}, "Oryctolagus cuniculus [9]": {"species": "Oryctolagus cuniculus", "assay": "Antiviral activity in primary rabbit kidney cell cultures against Herpes Simplex virus type 1 (McIntyre strain)"}, "Oryctolagus cuniculus [10]": {"species": "Oryctolagus cuniculus", "assay": "Antiviral activity in primary rabbit kidney cell cultures against Herpes Simplex virus type 1 (TK-strain B2006)"}, "Oryctolagus cuniculus [11]": {"species": "Oryctolagus cuniculus", "assay": "Antiviral activity in primary rabbit kidney cell cultures against Herpes Simplex virus type 1 (TK-strain VMW I837)"}, "Oryctolagus cuniculus [12]": {"species": "Oryctolagus cuniculus", "assay": "Antiviral activity in primary rabbit kidney cell cultures against Herpes simplex virus type 2 Strain 196"}, "Oryctolagus cuniculus [13]": {"species": "Oryctolagus cuniculus", "assay": "Antiviral activity in primary rabbit kidney cell cultures against Herpes simplex virus type 2 Strain G"}, "Oryctolagus cuniculus [14]": {"species": "Oryctolagus cuniculus", "assay": "Antiviral activity in primary rabbit kidney cell cultures against Herpes simplex virus type 2 Strain Lyons"}, "Oryctolagus cuniculus [15]": {"species": "Oryctolagus cuniculus", "assay": "Antiviral activity in primary rabbit kidney cell cultures against vesicular stomatitis virus"}, "[16]": {"assay": "Inhibitory effect on proliferation of Human T-Lymphoblast (Molt/4F) cells", "conditions": "read-out: ID50 (the source's name)"}, "Vero [17]": {"test_system": "Vero", "assay": "Minimum inhibitory concentration against vaccinia virus in vero cells of African green monkey kidney", "conditions": "Chlorocebus sabaeus"}, "Vero [18]": {"test_system": "Vero", "assay": "Minimum cytotoxic concentration in vero cells of African green monkey kidney", "conditions": "Chlorocebus sabaeus", "outline": "as §1"}, "Oryctolagus cuniculus [19]": {"species": "Oryctolagus cuniculus", "assay": "Antiviral activity in primary rabbit kidney cell cultures against vaccinia virus"}},
  "data": [
    {"smiles": "Nc1ncnc2c1ncn2[C@@H]1O[C@H](COP(=O)([O-])OC[C@H]2O[C@H](n3cnc4c(N)ncnc43)[C@@H](O)[C@@H]2O)[C@@H](O)[C@@H]1O.[Na+]", "values": [
      {"measurement": "IC50", "setting": "FM3A", "value": 86.6, "unit": "µg/mL"},
      {"measurement": "MCC", "setting": "HeLa [1]", "value": "> 400", "unit": "µg/mL"},
      {"measurement": "MIC", "setting": "HeLa [2]", "value": 200, "unit": "µg/mL"},
      {"measurement": "MCC", "setting": "Homo sapiens [3]", "value": "≥ 400", "unit": "µg/mL"},
      {"measurement": "MIC", "setting": "Homo sapiens [4]", "value": 20, "unit": "µg/mL"},
      {"measurement": "IC50", "setting": "Homo sapiens [5]", "value": "> 100", "unit": "µg/mL"},
      {"measurement": "IC50", "setting": "L1210", "value": "> 100", "unit": "µg/mL"},
      {"measurement": "MCC", "setting": "Oryctolagus cuniculus [6]", "value": "> 400", "unit": "µg/mL"},
      {"measurement": "MIC", "setting": "Oryctolagus cuniculus [7]", "value": 70, "unit": "µg/mL"},
      {"measurement": "MIC", "setting": "Oryctolagus cuniculus [8]", "value": 70, "unit": "µg/mL"},
      {"measurement": "MIC", "setting": "Oryctolagus cuniculus [9]", "value": 70, "unit": "µg/mL"},
      {"measurement": "MIC", "setting": "Oryctolagus cuniculus [10]", "value": 300, "unit": "µg/mL"},
      {"measurement": "MIC", "setting": "Oryctolagus cuniculus [11]", "value": 150, "unit": "µg/mL"},
      {"measurement": "MIC", "setting": "Oryctolagus cuniculus [12]", "value": 100, "unit": "µg/mL"},
      {"measurement": "MIC", "setting": "Oryctolagus cuniculus [13]", "value": 70, "unit": "µg/mL"},
      {"measurement": "MIC", "setting": "Oryctolagus cuniculus [14]", "value": 20, "unit": "µg/mL"},
      {"measurement": "MIC", "setting": "Oryctolagus cuniculus [15]", "value": "> 400", "unit": "µg/mL"},
      {"measurement": "IC50", "setting": "[16]", "value": 43, "unit": "µg/mL"},
      {"measurement": "MIC", "setting": "Vero [17]", "value": 70, "unit": "µg/mL"},
      {"measurement": "MCC", "setting": "Vero [18]", "value": "> 400", "unit": "µg/mL"},
      {"measurement": "MIC", "setting": "Oryctolagus cuniculus [19]", "value": 7, "unit": "µg/mL"}
    ]},
    {"smiles": "Nc1ncnc2c1ncn2[C@@H]1O[C@H](CO)[C@@H](OP(=O)([O-])O[C@H]2[C@H](O)[C@H](n3cnc4c(N)ncnc43)O[C@@H]2CO)[C@@H]1O.[Na+]", "values": [
      {"measurement": "IC50", "setting": "FM3A", "value": "> 100", "unit": "µg/mL"},
      {"measurement": "MCC", "setting": "HeLa [1]", "value": "≥ 400", "unit": "µg/mL"},
      {"measurement": "MIC", "setting": "HeLa [2]", "value": "> 400", "unit": "µg/mL"},
      {"measurement": "MCC", "setting": "Homo sapiens [3]", "value": "> 400", "unit": "µg/mL"},
      {"measurement": "MIC", "setting": "Homo sapiens [4]", "value": "> 400", "unit": "µg/mL"},
      {"measurement": "IC50", "setting": "Homo sapiens [5]", "value": "> 100", "unit": "µg/mL"},
      {"measurement": "IC50", "setting": "L1210", "value": "> 100", "unit": "µg/mL"},
      {"measurement": "MCC", "setting": "Oryctolagus cuniculus [6]", "value": "> 400", "unit": "µg/mL"},
      {"measurement": "MIC", "setting": "Oryctolagus cuniculus [7]", "value": "> 400", "unit": "µg/mL"},
      {"measurement": "MIC", "setting": "Oryctolagus cuniculus [8]", "value": "> 400", "unit": "µg/mL"},
      {"measurement": "MIC", "setting": "Oryctolagus cuniculus [9]", "value": "> 400", "unit": "µg/mL"},
      {"measurement": "MIC", "setting": "Oryctolagus cuniculus [10]", "value": "> 400", "unit": "µg/mL"},
      {"measurement": "MIC", "setting": "Oryctolagus cuniculus [11]", "value": "> 400", "unit": "µg/mL"},
      {"measurement": "MIC", "setting": "Oryctolagus cuniculus [12]", "value": "> 400", "unit": "µg/mL"},
      {"measurement": "MIC", "setting": "Oryctolagus cuniculus [13]", "value": "> 400", "unit": "µg/mL"},
      {"measurement": "MIC", "setting": "Oryctolagus cuniculus [14]", "value": "> 400", "unit": "µg/mL"},
      {"measurement": "MIC", "setting": "Oryctolagus cuniculus [15]", "value": "> 400", "unit": "µg/mL"},
      {"measurement": "IC50", "setting": "[16]", "value": "> 100", "unit": "µg/mL"},
      {"measurement": "MIC", "setting": "Vero [17]", "value": "> 400", "unit": "µg/mL"},
      {"measurement": "MCC", "setting": "Vero [18]", "value": "≥ 400", "unit": "µg/mL"},
      {"measurement": "MIC", "setting": "Oryctolagus cuniculus [19]", "value": 300, "unit": "µg/mL"}
    ]},
    {"smiles": "Nc1ncnc2c1ncn2C1O[C@H](CO)[C@@H](OP(=O)([O-])OC[C@H]2OC(n3cnc4c(N)ncnc43)[C@H](O)[C@H]2O)[C@@H]1O.[Na+]", "note": "(stereo partly drawn)", "values": [
      {"measurement": "IC50", "setting": "FM3A", "value": 20.4, "unit": "µg/mL"},
      {"measurement": "MCC", "setting": "HeLa [1]", "value": 100, "unit": "µg/mL"},
      {"measurement": "MIC", "setting": "HeLa [2]", "value": 20, "unit": "µg/mL"},
      {"measurement": "MCC", "setting": "Homo sapiens [3]", "value": "≥ 400", "unit": "µg/mL"},
      {"measurement": "MIC", "setting": "Homo sapiens [4]", "value": 10, "unit": "µg/mL"},
      {"measurement": "IC50", "setting": "Homo sapiens [5]", "value": 32.3, "unit": "µg/mL"},
      {"measurement": "IC50", "setting": "L1210", "value": 10, "unit": "µg/mL"},
      {"measurement": "MCC", "setting": "Oryctolagus cuniculus [6]", "value": 100, "unit": "µg/mL"},
      {"measurement": "MIC", "setting": "Oryctolagus cuniculus [7]", "value": 10, "unit": "µg/mL"},
      {"measurement": "MIC", "setting": "Oryctolagus cuniculus [8]", "value": 20, "unit": "µg/mL"},
      {"measurement": "MIC", "setting": "Oryctolagus cuniculus [9]", "value": 7, "unit": "µg/mL"},
      {"measurement": "MIC", "setting": "Oryctolagus cuniculus [10]", "value": 20, "unit": "µg/mL"},
      {"measurement": "MIC", "setting": "Oryctolagus cuniculus [11]", "value": 20, "unit": "µg/mL"},
      {"measurement": "MIC", "setting": "Oryctolagus cuniculus [12]", "value": 20, "unit": "µg/mL"},
      {"measurement": "MIC", "setting": "Oryctolagus cuniculus [13]", "value": 7, "unit": "µg/mL"},
      {"measurement": "MIC", "setting": "Oryctolagus cuniculus [14]", "value": 2, "unit": "µg/mL"},
      {"measurement": "MIC", "setting": "Oryctolagus cuniculus [15]", "value": "> 40", "unit": "µg/mL"},
      {"measurement": "IC50", "setting": "[16]", "value": 23.3, "unit": "µg/mL"},
      {"measurement": "MIC", "setting": "Vero [17]", "value": 20, "unit": "µg/mL"},
      {"measurement": "MCC", "setting": "Vero [18]", "value": "> 40", "unit": "µg/mL"},
      {"measurement": "MIC", "setting": "Oryctolagus cuniculus [19]", "value": 2, "unit": "µg/mL"}
    ]}
  ]
}
